Measured values from ChEMBL document CHEMBL3992510, “Urea Derivatives of 2-Aryl-benzothiazol-5-amines: A New Class of Potential Drugs for Human African Trypanosomiasis” (J Med Chem, 2017).
Active and inactive are the calls of the source. The calls are words filed in the database; no cut-off is given here.

Experiments:
Liver [1] = assay: Half life in human liver microsomes at 1.5 uM in presence of NADPH by liquid chromatography/tandem mass spectrometric analysis; format: ADME, microsome
Liver [2] = assay: Half life in mouse liver microsomes at 1.5 uM in presence of NADPH by liquid chromatography/tandem mass spectrometric analysis; format: ADME, microsome
[3] = Stability in human liver microsomes assessed as compound remaining at 1.5 uM in presence of NADPH measured after 5 mins by liquid chromatography/tandem mass spectrometric analysis; format: ADME, microsome; details: read-out: Stability
Procedure, shortened: (§1)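 Pooled liver microsomes (0.5 mg/mL) are preincubated 5 min at 37 °C in 0.16 M KH2PO4 with 1 mM NADPH, then test compound is added at 1.5 μM. Aliquots are quenched with 4 volumes of acetonitrile at 0, 5, 10, 15, 30 and 60 min and analyzed by LC-MS/MS. Percent remaining at 5 or 60 min is given when t1/2 is outside the 5–60 min range. Controls: testosterone, dextromethorphan.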

[4] = Stability in mouse liver microsomes assessed as compound remaining at 1.5 uM in presence of NADPH measured after 5 mins by liquid chromatography/tandem mass spectrometric analysis; format: ADME, microsome; details: read-out: Stability
[5] = Selectivity index, ratio of EC50 for human HepG2 cells to EC50 for Trypanosoma brucei brucei BF427; format: toxicity; details: read-out: Ratio EC50
HepG2 = assay: Cytotoxicity against human HepG2 cells assessed as growth inhibition after 48 hrs by Alamar blue assay; format: cell-based; details: for EC50: Homo sapiens, HepG2, 48 h; for EC90: human, hepg2, 48 h
Procedure, shortened: (§2)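 CRL-8155 lymphoblasts or HepG2 hepatocellular carcinoma cells are exposed 48 h to serial compound dilutions in quadruplicate. Growth is read with Alamar Blue, and 50% and 90% inhibitory concentrations come from nonlinear regression. Quinacrine is the control.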

[6] = Selectivity index, ratio of EC50 for human CRL8155 cells to EC50 for Trypanosoma brucei brucei BF427; format: toxicity; details: read-out: Ratio EC50
[7] = test system: Trypanosoma brucei brucei; assay: Antitrypanosomal activity against Trypanosoma brucei brucei BF427 assessed as growth inhibition measured after 48 hrs by Alamar blue assay; format: functional; details: BF427, 48 h
Procedure, shortened: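 Bloodstream-form parasites in HMI-9 medium are exposed to serial compound dilutions in triplicate. Viability is read with Alamar Blue at 48 h. EC50 and EC90 come from nonlinear regression. Pentamidine isethionate is the control.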

[8] = Cytotoxicity against human CRL8155 cells assessed as growth inhibition after 48 hrs by Alamar blue assay; format: cell-based; details: for EC50: Homo sapiens, CRL8155, 48 h; for EC90: human, crl8155, 48 h; procedure, shortened: as §2
[9] = AUC (0 to infinity) in mouse at 50 mg/kg, po administered as single dose via gavage as 7% Tween 80/3% EtOH/5% DMSO formulation by liquid chromatography/tandem mass spectrometric analysis; format: ADME, organism-based; design: dose 50 mg/kg, route oral, time infinity; details: in vivo
Procedure, shortened: (§3)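 Single oral gavage dose of 50 mg/kg to groups of three mice, vehicle as in the line. Tail blood of 40 μL is taken into heparinized capillaries at time points out to as much as 32 h. It is spotted on dried-blood cards and quantified by LC-MS/MS. Values are means ± SEM of three mice.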

[10] = Stability in mouse liver microsomes assessed as compound remaining at 1.5 uM in presence of NADPH measured after 60 mins by liquid chromatography/tandem mass spectrometric analysis; format: ADME, microsome; details: read-out: Stability; procedure, shortened: as §1
[11] = Ratio of drug level in brain to plasma in mouse at 5 mg/kg, ip administered as single dose measured at 1 hr post dose by liquid chromatography/tandem mass spectrometric analysis; format: ADME, organism-based
Procedure, shortened: (§4)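 Single ip dose of 5 mg/kg in 5% DMSO/7% Tween 80/3% EtOH in 0.9% saline, three mice per compound (six for one compound). At 1 h, plasma is separated by centrifugation and brain homogenized in acetonitrile. Both are quantified by LC-MS/MS, with brain corrected for 3% v/w blood. Brain/plasma ratio is reported as mean ± SEM.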

[12] = Drug level in mouse brain at 5 mg/kg, ip administered as single dose measured at 1 hr post dose by liquid chromatography/tandem mass spectrometric analysis; format: ADME, organism-based; details: read-out: Drug uptake; procedure, shortened: as §4
[13] = Drug level in mouse plasma at 5 mg/kg, ip administered as single dose measured at 1 hr post dose by liquid chromatography/tandem mass spectrometric analysis; format: ADME, organism-based; procedure, shortened: as §4
[14] = Stability in human liver microsomes assessed as compound remaining at 1.5 uM in presence of NADPH measured after 60 mins by liquid chromatography/tandem mass spectrometric analysis; format: ADME, microsome; details: read-out: Stability; procedure, shortened: as §1
[15] = Cmax in mouse at 50 mg/kg, po administered as single dose via gavage as 7% Tween 80/3% EtOH/5% DMSO formulation by liquid chromatography/tandem mass spectrometric analysis; format: ADME, organism-based; design: dose 50 mg/kg, route oral; details: in vivo; procedure, shortened: as §3
[16] = test system: Trypanosoma brucei brucei; assay: Anti-parasitic activity against Trypanosoma brucei brucei TREU667 infected in mouse assessed as reduction in parasitemia at 10 mg/kg, ip bid administered on day 21 to 30 post infection measured on day 180 by microscopic method; format: functional, organism-based

t1/2 (Liver [1]) [min] | t1/2 (Liver [2]) [min] | remaining at 5 min, 1.5 µM [3] [%] | remaining at 5 min, 1.5 µM [4] [%] | EC50 [7] [µM] | EC90 [7] [µM] | AUC(0-inf) [9] [µM·h] | concentration at 1 h [12] [µM] | concentration at 1 h [13] [µM] | remaining at 1 h, 1.5 µM [14] [%] | SMILES | selectivity ratio [5] | EC50 (HepG2) [µM] | EC90 (HepG2) [µM] | selectivity ratio [6] | EC50 [8] [µM] | EC90 [8] [µM] | remaining at 1 h, 1.5 µM [10] [%] | BPR [11] | Cmax [15] [µM] | Activity [16]
< 5 | < 5 | 46 | 0 | – | – | – | – | – | – | O=C(NCCc1nc(-c2ccc(F)cc2F)cs1)N1CCCCC1 | – | – | – | – | – | – | – | – | – | –
< 5 | < 5 | 22 | 0 | – | – | – | – | – | – | O=C(NCCc1nc(-c2ccc(F)c(F)c2)cs1)N1CCCCC1 | – | – | – | – | – | – | – | – | – | –
< 5 | 13 | 28 | – | 0.0946 | 0.216 | – | – | – | – | O=C(N/C=C/c1nc(-c2cccc(F)c2)cs1)N1CCCCC1 | > 529 | > 50 | > 50 | > 529 | > 50 | > 50 | – | – | – | –
< 5 | < 5 | 3.9 | 21 | 0.037 | 0.0586 | – | – | – | – | CC1CCCCN1C(=O)NCCc1nc(-c2cccc(F)c2)cs1 (stereo not given) | > 1350 | > 50 | > 50 | > 1350 | > 50 | > 50 | – | – | – | –
– | – | – | – | 0.114 | 0.747 | 225 | 16.2 | 2.19 | 96 | O=C(Nc1ccc2sc(-c3ccc(F)c(F)c3)nc2c1)N1C[C@@H](F)[C@H](F)C1 | > 439 | > 50 | > 50 | > 238 | 27.1 | > 50 | 67 | 7.71 | – | –
– | – | – | – | – | – | – | – | – | – | N=C(N)c1ccc(/N=N/Nc2ccc(C(=N)N)cc2)cc1 | – | – | – | – | – | – | – | – | – | inactive
– | 14 | – | – | 0.0918 | 0.181 | 7.39 | 4.25 | 2.61 | 66 | O=C(Nc1ccc2sc(-c3ccc(F)c(F)c3)nc2c1)N1CCCC1 | > 545 | > 50 | > 50 | 369 | 33.9 | > 50 | – | – | – | –

SMILES | t1/2 (Liver [1]) [min] | t1/2 (Liver [2]) [min] | remaining at 5 min, 1.5 µM [3] [%] | remaining at 5 min, 1.5 µM [4] [%] | EC50 [7] [µM] | EC90 [7] [µM] | AUC(0-inf) [9] [µM·h] | concentration at 1 h [12] [µM] | concentration at 1 h [13] [µM] | remaining at 1 h, 1.5 µM [14] [%] | selectivity ratio [5] | EC50 (HepG2) [µM] | EC90 (HepG2) [µM] | selectivity ratio [6] | EC50 [8] [µM] | EC90 [8] [µM] | remaining at 1 h, 1.5 µM [10] [%] | BPR [11] | Cmax [15] [µM] | Activity [16]
O=C(Nc1ccc2sc(-c3ccc(F)c(F)c3)nc2c1)N1CCC(F)C1 (stereo not given) | > 60 | > 60 | – | – | 0.0519 | 0.0919 | 108 | 5.48 | 3.26 | 99 | > 963 | > 50 | > 50 | > 963 | > 50 | – | 52 | 2.11 | 10 | –
